Bioassay records from PubChem.
Rows were chosen to be rich in hits. Some 5.2% of all compounds tested hit in one or more screens of this group.
WNV NS2B-NS3 inh – inhibitors of WNV NS2B-NS3 protease, primary screen, biochemical, fluorogenic substrate | Genome polyprotein (West Nile virus), P06935 | fluorogenic substrate Ex360/Em465; active compounds read low | z-score (concentration not given with the values) | 65,000 compounds, 0.18% hits | AID 577, 2007; in the data active means z-score below about -3
Target sequence (P06935 1371-1501 limits assumed): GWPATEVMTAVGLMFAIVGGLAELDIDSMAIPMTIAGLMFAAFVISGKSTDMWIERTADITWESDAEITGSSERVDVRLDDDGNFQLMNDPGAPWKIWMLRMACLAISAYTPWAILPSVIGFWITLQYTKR
Target sequence (P06935 1502-1679 limits assumed): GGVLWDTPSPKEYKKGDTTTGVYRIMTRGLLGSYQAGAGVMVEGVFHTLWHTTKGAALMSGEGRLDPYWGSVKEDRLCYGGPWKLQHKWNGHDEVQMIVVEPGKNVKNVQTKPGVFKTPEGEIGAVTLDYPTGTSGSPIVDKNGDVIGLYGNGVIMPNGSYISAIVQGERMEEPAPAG
M1 antagonist – antagonists of rat M1 muscarinic receptor; AID 628, 2007; B-score at 10 µM; 64,000 compounds, 3.4% hits; CHO-M1 cells, Fluo-4 calcium, ACh EC80 antagonist mode; active compounds read low;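 active means calcium fluorescence response, raw or row-and-column corrected B-score, differing from the plate sample mean either way at a set confidence level, mostly lower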
AP ELISA ortho – alternative complement pathway inhibitors, primary screen, biochemical, ELISA, human serum, orthogonally pooled compounds. inhibition, % at 5 µM. 62,000 compounds, 0.08% hits. LPS-coated ELISA, C3 deposition; tested in compound mixtures;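 active means inhibition above 30% in each of the two pooled mixtures holding the compound, so the lower value exceeds 30%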;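 further: 0% = serum in Mg-EGTA without compound and 100% = EDTA serum blank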
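Assay system: Human serum alternative complement pathway, C3 deposition on LPS-coated wells | Incubation: 1 h serum-compound exposure at 37 °C | Doses: 5 µM per compound in ten-compound mixtures | Read-out: Percent inhibition | Technique: ELISA with HRP anti-human C3 antibody, TMB substrate, absorbance 450 nm | Replication: Two pool placements per compound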
M1 ag – M1 muscarinic receptor agonists, primary screen, CHO-M1 cells, Fluo-4 calcium, agonist mode. B-score at 10 µM. 64,000 compounds, 3% hits. Fluo-4 calcium fluorescence; active compounds read high;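 active means fluorescence rise, raw or as B-score row- and column-corrected plate score, outside the 99.7% band of its plate's samples, either direction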
tolC growth inh – growth inhibitors of E. coli tolC mutant, primary screen, strain BW25113 ΔtolC::kan, 384-well; OD615; growth inhibition, % at 10 µM (by protocol); 65,000 compounds, 2.2% hits; AID 573, 2007;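 active means growth inhibition at or above a cutoff equal to the mean over every tested compound plus 3 SD, cut at about 60% in these data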;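 further: growth measured after 20 h incubation at 37 °C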
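Test system: E. coli BW25113 ΔtolC::kan bacteria | Medium: Kanamycin-containing LB broth (50 µg/mL) | Dosing: One dose of 10 µM final | Times: 20 h incubation with compound, 37 °C | Detection: Optical density read at 615 nm | Read-out basis: Percent growth inhibition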
Ecoli WT expand – growth inhibitors of wild-type E. coli, primary screen, strain BW25113, expanded library, OD600. growth inhibition, % at 100 µM. OD600 absorbance. 98,000 compounds, 0.15% hits. AID 710, 2007;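 active means growth inhibition above about 50% at one test dose, limit read from the data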;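 further: growth measured after 20 h incubation at 37 °C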
M1 antag conf – rat M1 muscarinic receptor antagonists, confirmation, CHO cells, Fluo-4 calcium, duplicate; calcium response (max-min fluorescence) at 10 µM; shares compounds with M1 antagonist; ACh EC80 antagonism; active compounds read low; AID 677, 2007; 1,700 compounds, 43% hits;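 active means calcium response below the same-plate mean of wells given acetylcholine alone at its 80%-effect dose, minus 3 SD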;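 further: raw fluorescence intensity difference in arbitrary instrument units and not normalized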
mGluR4 antag – human mGluR4 response to M1 antagonist hits, M1 allosteric modulator project, cell-based, antagonist mode, secondary assay 1 | 1,700 compounds, 0.9% hits | fluorescence response (max-min) at 10 µM | CHO-mGluR4 calcium flux, Fluo-4 fluorescence, glutamate EC80; active compounds read low | shares compounds with M1 antagonist;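 active means fluorescence response below the plate's average for near-maximal glutamate wells, less 3 SD of those wells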;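 further: raw unnormalized fluorescence span taken in the window right after glutamate addition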
* hit, by the source's call; nt = not tested or not shown.

SMILES	WNV NS2B-NS3 inh	M1 antagonist	AP ELISA ortho	M1 ag	tolC growth inh	Ecoli WT expand	M1 antag conf	mGluR4 antag
O=S(=O)(c1cnc[nH]1)N1CCc2ccccc21	1	0.46	4	-2	14	7	nt	nt
COc1ccc(-c2cc(C(F)(F)F)nc(SCCC(=O)N3CCN4CCCC4C3)n2)cc1 (stereo not given)	0.03	-3.4*	nt	0.066	6	2	310*	248
CCOc1ccc(NC(=O)c2cccc(-n3cnnn3)c2)cc1	2.1	0.042	2	-0.68	-20	-6	nt	nt
Clc1ccc(OCCn2ccnc2)c(Cl)c1	-0.8	-3*	13	-1.7	18	11	408*	211
COc1cccc2cc(C(=O)NCc3ccco3)c(=Nc3ccc(C(=O)O)cc3)oc12	nt	nt	nt	nt	nt	1	nt	nt
Cc1oc(-c2cccc(Cl)c2)nc1CN1CCCC(C(=O)NC(C)c2ccc3c(c2)OCCO3)C1 (stereo not given)	-0.22	-0.94*	12	1.3	12	-1	509	244
Cn1nc(-c2ccc(OCC(=O)NCC3CCCO3)cc2)c2ccccc2c1=O (stereo not given)	1	-1.1	-8	2.4	11	-1	nt	nt
COc1ccc(NC(=O)N(CCc2ccccc2)Cc2cc3c(C)cc(C)cc3[nH]c2=O)cc1	nt	nt	nt	nt	nt	0	nt	nt
CCNc1nc2c(c(=O)n(Cc3ccccc3)c(=O)n2C)n1Cc1ccccc1	-1.5	0.67	-7	0.61	33	-6	nt	nt
O=C(Cc1coc2ccc3ccccc3c12)N1CCc2ccccc21	nt	nt	nt	nt	nt	3	nt	nt
COC(=O)c1[nH]c2ccc(Cl)cc2c1NC(=O)CCN1CCN(C2CCCCC2)CC1	1.4	-9.6*	12	-0.02	-2	4	51*	213
CCn1cc(C(=O)N[C@H](C)c2ccccc2)c(=O)c2cc(F)c(N3CCN(C)CC3)cc21	nt	nt	nt	nt	nt	1	nt	nt
OC(C#CCN1CCCCC1)c1ccccc1 (stereo not given)	0.05	-2.6*	10	0.13	-15	8	432	185
O=C(CCC1CCCC1)N1CCN(C(=O)c2ccco2)CC1	0.69	-3*	16	0.14	1	-6	654	237
O=C(CSCc1nc2ccccc2[nH]1)N1CCN(c2ccc(F)cc2)CC1	0.35	0.74	-7	1.1	26	1	nt	nt
O=C1CC(c2ccc(Cl)cc2)CC(O)=C1C=NCCN1CCNCC1 (stereo not given)	nt	-5.3*	20	-0.58	4	2	512*	184
Cc1ccc(S(=O)(=O)N2CCC(C(=O)N3CCC[C@H]3C(=O)NC3CCS(=O)(=O)C3)CC2)cc1 (stereo not given in full)	0.54	-0.037	30	-1.2	-16	8	nt	nt
COc1ccccc1-c1c(C(F)(F)F)oc2cc(OC(=O)c3cccc([N+](=O)[O-])c3C)ccc2c1=O	nt	nt	nt	nt	nt	-7	nt	nt
CC(C)(C)c1ccccc1OCC(=O)NCCC(=O)O	-0.19	-2.8*	13	-0.73	-12	3	673	237
COCCOc1nc2c(c(=O)n(C)c(=O)n2C)n1Cc1cccc(OC)c1	nt	nt	nt	nt	nt	-3	nt	nt
O=C(CN1CCCC(O)C1)N1c2ccccc2Sc2ccc(C(F)(F)F)cc21 (stereo not given)	0.21	-11*	12	0.41	45	7	16*	227
N=c1sccn1CC(=O)Nc1cccc(Oc2ccccc2)c1	-0.79	-2.4*	9	0.88	7	16	381*	238
C=CCn1c(C)cc(C(=O)CSc2nnc(-c3cccc(S(=O)(=O)N(CC)CC)c3)o2)c1C	1.1	0.49	-2	1.9	10	-24	nt	nt
Cc1ccc(-n2nnc3c(SCC(=O)NCC4CCCO4)ncnc32)cc1 (stereo not given)	-0.6	-2.4*	13	1.5	5	7	569	247
CCCCOc1ccc(CNC(=S)N/N=C/c2ccc(OC)c(OC)c2)cc1	nt	nt	nt	nt	nt	-14	nt	nt
SMILES	WNV NS2B-NS3 inh	M1 antagonist	AP ELISA ortho	M1 ag	tolC growth inh	Ecoli WT expand	M1 antag conf	mGluR4 antag
COCC(COCCCNC(=O)Nc1ccc(Br)cc1)OC (stereo not given)	2.3	-1.6*	5	-0.34	-2	-17	553	214
CC(C)(C)c1ccccc1OCCN1CCCC1	-0.39	-11*	23	0.12	-14	6	176*	209
O=C(CN1CCN(C(=O)N2CCCCC2)CC1)Nc1ccc(F)cc1	-1.1	0.43	16	0.64	-9	3	nt	nt
CCN(CC(O)Cn1c2ccccc2c2ccccc21)S(=O)(=O)c1ccc(F)cc1 (stereo not given)	nt	nt	nt	nt	nt	-8	nt	nt
CCCc1cc(=O)oc2cc(C)cc(O)c12	nt	nt	nt	nt	nt	22	nt	nt
O=C(CCCN1CCC(c2ccccc2)C1)c1ccc2c(c1)OCCO2 (stereo not given)	0.3	-8.8*	-5	-0.55	-9	12	251*	229
COC(=O)c1[nH]c2ccc(F)cc2c1NC(=O)CCN1CCN(Cc2ccc3c(c2)OCO3)CC1	0.52	-7.6*	7	0.65	9	-2	125*	204
O=C(CN1C(=O)c2ccccc2C1=O)N1CCN(C(=O)c2ccco2)CC1	nt	nt	nt	nt	nt	5	nt	nt
CCCC(O)(CCN1CCOCC1)c1ccc(Br)cc1 (stereo not given)	0.17	-3.6*	-1	-0.35	6	-1	283*	243
Cc1ccc(S(=O)(=O)Nc2cccnc2)cc1	nt	nt	nt	nt	nt	8	nt	nt
Brc1ccc(C2=CC(c3cccs3)n3ncnc3N2)cc1 (stereo not given)	nt	nt	nt	nt	nt	6	nt	nt
O=C(NC1CCCC1)c1ccc(CSCc2ccccc2F)o1	nt	nt	nt	nt	nt	-5	nt	nt
CCCC(CCC)C(=O)OC1C[C@H]2CC[C@@H](C1)[N+]2(C)C (stereo not given in full)	-2.9	-15*	3	-0.15	6	nt	30*	246
c1cc2c3c(cccc3c1)C(N1CCCCC1)=N2	-0.91	-6.8*	-1	1.3	-12	15	224*	247
O=C(CN1CCSCC1)N1CCc2[nH]c3ccc(Br)cc3c2C1	-0.62	-11*	2	-0.14	27	19	124*	230
CCOC(=O)C1=NN(C(=O)Nc2cccc(C(F)(F)F)c2)C2C(=O)N(c3cccc(C(F)(F)F)c3)C(=O)C12 (stereo not given)	nt	nt	nt	nt	nt	-4	nt	nt
